Assay results published in ChEMBL document CHEMBL3526125, “P-glycoprotein increases portal bioavailability of loperamide in mouse by reducing first-pass intestinal metabolism” (Drug Metab Dispos, 2013).

Key:
[1] = Portal bioavailability in P-gp competent CF-1 mouse at 0.23 mg/kg through oral gavage by LC-MS/MS analysis in presence of 1 mM ABT CYP3A inhibitor; type: ADME, organism-based; conditions: in vivo
Summary of the method: (§1)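 Mice received oral ABT 50 mg/kg 3 h before study, plus another 50 mg/kg co-administered with loperamide 0.23 mg/kg in 300 µL 0.9% NaCl with 1% EtOH. Portal and jugular sampling over 240 min. F_G = (portal minus systemic-returned mass)/dose, using portal flow 1.45 mL/min and blood:plasma ratio 0.71. n=6.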

[2] = Portal bioavailability in P-gp deficient CF-1 mouse at 0.23 mg/kg through oral gavage by LC-MS/MS analysis in presence of 1 mM ABT CYP3A inhibitor; type: ADME, organism-based; conditions: in vivo; summary of the method: as §1
[3] = AUC in P-gp competent CF-1 mouse plasma at 0.23 mg/kg through systemic exposure; type: ADME, organism-based; design: dose 0.23 mg/kg
Summary of the method: (§2)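 Overnight-fasted, ketamine/xylazine-anesthetized CF-1 or Mdr1a1-/- mice with jugular vein cannulae. Loperamide 0.23 or 0.47 mg/kg by oral gavage in 300 µL 0.9% NaCl with 1% EtOH. Jugular blood (20 µL) taken at 10, 30, 60, 120, 180 and 240 min. Plasma loperamide measured by LC-MS/MS. AUC0–240 min, n=6.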

[4] = AUC in P-gp competent CF-1 mouse plasma at 0.47 mg/kg through systemic exposure; type: ADME, organism-based; design: dose 0.47 mg/kg; summary of the method: as §2
[5] = AUC in P-gp deficient CF-1 mouse plasma at 0.23 mg/kg through systemic exposure; type: ADME, organism-based; design: dose 0.23 mg/kg; summary of the method: as §2
[6] = AUC in P-gp deficient CF-1 mouse plasma at 0.47 mg/kg through systemic exposure; type: ADME, organism-based; design: dose 0.47 mg/kg; summary of the method: as §2
[7] = AUC (0 to 240 mins) in P-gp deficient CF-1 mouse plasma at 0.23 mg/kg through oral gavage; type: ADME, organism-based; design: time < 4 hr, dose 0.23 mg/kg, route oral
Summary of the method: (§3)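 Male CF-1 (P-gp competent) or Mdr1a1-/- mice, overnight-fasted, on ketamine/xylazine anesthesia held at 37°C, portal vein-cannulated. Loperamide 0.23, 0.47 or 0.95 mg/kg by oral gavage in 300 µL 0.9% NaCl with 1% EtOH. Serial 20 µL portal blood samples over 240 min. Plasma loperamide quantified by LC-MS/MS. AUC0–240 min reported as mean ± SD, n=6.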

[8] = AUC (0 to 240 mins) in P-gp competent CF-1 mouse plasma at 0.94 mg/kg through oral gavage; type: ADME, organism-based; design: time < 4 hr, dose 0.94 mg/kg, route oral; summary of the method: as §3
[9] = AUC (0 to 240 mins) in P-gp competent CF-1 mouse plasma at 0.47 mg/kg through oral gavage; type: ADME, organism-based; design: time < 4 hr, dose 0.47 mg/kg, route oral; summary of the method: as §3
[10] = AUC (0 to 240 mins) in P-gp competent CF-1 mouse plasma at 0.23 mg/kg through oral gavage; type: ADME, organism-based; design: time < 4 hr, dose 0.23 mg/kg, route oral; summary of the method: as §3
[11] = AUC (0 to 240 mins) in P-gp deficient CF-1 mouse plasma at 0.47 mg/kg through oral gavage; type: ADME, organism-based; design: time < 4 hr, dose 0.47 mg/kg, route oral; summary of the method: as §3
[12] = Drug metabolism in P-gp competent CF-1 mouse intestine assessed as CYP3A-mediated metabolite formation […]; type: ADME, tissue-based; conditions: excised jejunum tissue
[13] = Drug metabolism in P-gp deficient CF-1 mouse intestine assessed as CYP3A-mediated metabolite formation […]; type: ADME, tissue-based; conditions: excised jejunum tissue
CYP3A [14] = test: Drug metabolism in P-gp competent CF-1 mouse intestine assessed as CYP3A-mediated […] by LC-MS/MS analysis; type: ADME, tissue-based
Summary of the method: (§4)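 Jejunum from fasted CF-1 or Mdr1a1-/- mice mounted in diffusion chambers in oxygenated KBR at 37°C; tissue used if TEER ≥250 Ω·cm². Apical loperamide 0.75–125 µM in KBR with 0.1% EtOH for 90 min. Monodemethyl- plus didemethyl-loperamide summed across tissue, AP and BL by LC-MS/MS. Fitted to Michaelis–Menten for Vmax and Km. n=3 mice × 4 tissues.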

CYP3A [15] = test: Drug metabolism in P-gp deficient CF-1 mouse intestine assessed as CYP3A-mediated […] by LC-MS/MS analysis; type: ADME, tissue-based; summary of the method: as §4
[16] = Portal bioavailability in P-gp deficient CF-1 mouse at 0.94 mg/kg through oral gavage; type: ADME, organism-based; conditions: in vivo
Summary of the method: (§5)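 Portal vein-cannulated, anesthetized CF-1 or Mdr1a1-/- mice given oral loperamide 0.23, 0.47 or 0.94 mg/kg. Portal and systemic plasma converted to blood concentration using a blood:plasma ratio of 0.71. M_portal = Q_portal (1.45 mL/min) × AUC_portal(0–4 h). M_systemic is subtracted to give M_absorbed, and F_G = M_absorbed/dose. n=6.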

[17] = Portal bioavailability in P-gp competent CF-1 mouse at 0.47 mg/kg through oral gavage; type: ADME, organism-based; conditions: in vivo; summary of the method: as §5
[18] = Portal bioavailability in P-gp deficient CF-1 mouse at 0.47 mg/kg through oral gavage; type: ADME, organism-based; conditions: in vivo; summary of the method: as §5
[19] = Portal bioavailability in P-gp competent CF-1 mouse at 0.23 mg/kg through oral gavage; type: ADME, organism-based; conditions: in vivo; summary of the method: as §5
[20] = Portal bioavailability in P-gp deficient CF-1 mouse at 0.23 mg/kg through oral gavage; type: ADME, organism-based; conditions: in vivo; summary of the method: as §5
[21] = AUC (0 to 240 mins) in P-gp deficient CF-1 mouse plasma at 0.94 mg/kg through oral gavage; type: ADME, organism-based; design: time < 4 hr, dose 0.94 mg/kg, route oral; summary of the method: as §3
[22] = AUC (0 to 120 mins) in P-gp competent CF-1 mouse plasma at 0.4 mg/kg through oral gavage in presence of 1 mM ABT CYP3A inhibitor; type: ADME, organism-based; design: time < 2 hr, dose 0.4 mg/kg, route oral
[23] = AUC (0 to 120 mins) in P-gp competent CF-1 mouse plasma at 0.4 mg/kg through oral gavage; type: ADME, organism-based; design: time < 2 hr, dose 0.4 mg/kg, route oral
Summary of the method: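 Mice were anaesthetised with IP ketamine 140 mg/kg and xylazine 15 mg/kg, kept at 37°C, and portal vein-cannulated. Pretreatment was saline or oral ABT at 50 mg/kg. Portal-circulation AUC0–120 min was calculated.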

[24] = Drug metabolism in P-gp competent CF-1 mouse intestine assessed as CYP3A-mediated metabolite formation measured per cm'2 of tissue by LC-MS/MS analysis in presence of 100 uM Cyp3a oxidative metabolism inhibitor troleandomycin; type: ADME, tissue-based
[25] = Drug metabolism in P-gp deficient CF-1 mouse intestine assessed as CYP3A-mediated metabolite formation measured per cm'2 of tissue by LC-MS/MS analysis in presence of 100 uM Cyp3a oxidative metabolism inhibitor troleandomycin; type: ADME, tissue-based

CN(C)C(=O)C(CCN1CCC(O)(c2ccc(Cl)cc2)CC1)(c1ccccc1)c1ccccc1 [LOPERAMIDE]
Fg [1]: 3.6%
Fg [2]: 28%
AUC [3]: 0.933 ng·h/mL
AUC [4]: 0.517 ng·h/mL
AUC [5]: 1.03 ng·h/mL
AUC [6]: 4.33 ng·h/mL
AUC(0-t) at 4 h [7]: 1.5 ng·h/mL
AUC(0-t) at 4 h [8]: 81.7 ng·h/mL
AUC(0-t) at 4 h [9]: 4.48 ng·h/mL
AUC(0-t) at 4 h [10]: 4.43 ng·h/mL
AUC(0-t) at 4 h [11]: 7 ng·h/mL
Vmax [12]: 31 pmol/min/cm²
Vmax [13]: 30 pmol/min/cm²
Km (CYP3A [14]): 22 µM
Km (CYP3A [15]): 4.5 µM
Fg [16]: 17%
Fg [17]: 1.7%
Fg [18]: 1.1%
Fg [19]: 2.6%
Fg [20]: 0.4%
AUC(0-t) at 4 h [21]: 95 ng·h/mL

C[C@]12CC[C@H]3[C@@H](CCC4=CC(=O)CC[C@@]43C)[C@@H]1CC[C@@H]2O [TESTOSTERONE]
AUC(0-t) at 2 h [22]: 1 ng·h/mL
AUC(0-t) at 2 h [23]: 43.3 ng·h/mL
Vmax [24]: 0.5 pmol/min
Vmax [25]: 0.5 pmol/min
